According to article PMC7359933 (Clinical and Translational Science, 2020):
Where two headings read alike, the source gives them in different places. Marks after values point to notes of the source that are not given here.

Legend:
healthy volunteers [1] = experiment: Thorough QT/QTc study part 2: Holter ECG, Fridericia-corrected QT interval; type: in vivo, human
Summary of the method: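 Healthy subjects, randomized four-period crossover with 10-day washouts, fed: oral fostemsavir 1,200 mg q.d. or 2,400 mg b.i.d. for 7 days, placebo b.i.d., or single moxifloxacin 400 mg on day 7. Triplicate ECGs from 24-h Holter, read centrally. Baseline is the mean of day-1 predose readings; readings 0.5–22.25 h post-dose on day 7. Linear mixed model gives 90% CI; bound 10 msec; assay sensitivity >5 msec at 2–4 h.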

healthy volunteers [2] = test system: healthy volunteers; set-up: species or system human; details: at observed mean TMR Cmax, healthy adults
healthy volunteers [3] = experiment: Adverse events and discontinuations in thorough QT study part 2; type: in vivo, human
healthy volunteers [4] = experiment: Thorough QT study part 1 sentinel cohort safety; type: in vivo, human; details: fostemsavir 2,400 mg b.i.d. for 7 days (n = 6)
healthy volunteers [5] = details: total daily fostemsavir dose of 20–2,400 mg ref 10; cited from earlier work
HIV‐1 = details: cited from earlier work
[6] = test system: heavily treatment‐experienced subjects; details: treated for 96 weeks, BRIGHTE, fostemsavir 600 mg b.i.d. ref 23; cited from earlier work
[7] = TMR after FTR 600 mg b.i.d., N = 16, healthy adults ref 21; cited from earlier work
[8] = fostemsavir 1,200 mg q.d., at 6 hours postdose
[9] = fostemsavir 2,400 mg b.i.d., at 5 hours post‐AM dose

COc1cnc(-n2cnc(C)n2)c2c1c(C(=O)C(=O)N1CCN(C(=O)c3ccccc3)CC1)cn2COP(=O)(O)O [fostemsavir]
Mean change from baseline, msec ddQTcF (healthy volunteers [1]; FTR 1,200 mg q.d. (A), day 7, 0.5 hour): –7.44 msec
Mean change from baseline, msec ddQTcF (healthy volunteers [1]; FTR 1,200 mg q.d. (A), day 7, 1 hour): –7.25 msec
Mean change from baseline, msec ddQTcF (healthy volunteers [1]; FTR 1,200 mg q.d. (A), day 7, 2 hour): –6.78 msec
Mean change from baseline, msec ddQTcF (healthy volunteers [1]; FTR 1,200 mg q.d. (A), day 7, 3 hour): –7.54 msec
Mean change from baseline, msec ddQTcF (healthy volunteers [1]; FTR 1,200 mg q.d. (A), day 7, 4 hour): –3.37 msec
Mean change from baseline, msec ddQTcF (healthy volunteers [1]; FTR 1,200 mg q.d. (A), day 7, 5 hour): –0.49 msec
Mean change from baseline, msec ddQTcF (healthy volunteers [1]; FTR 1,200 mg q.d. (A), day 7, 6 hour): –4.52 msec
Mean change from baseline, msec ddQTcF (healthy volunteers [1]; FTR 1,200 mg q.d. (A), day 7, 8 hour): –6.87 msec
Mean change from baseline, msec ddQTcF (healthy volunteers [1]; FTR 1,200 mg q.d. (A), day 7, 10 hour): 0.76 ms
Mean change from baseline, msec ddQTcF (healthy volunteers [1]; FTR 1,200 mg q.d. (A), day 7, 11.5 hour): –5.31 msec
Mean change from baseline, msec ddQTcF (healthy volunteers [1]; FTR 1,200 mg q.d. (A), day 7, 14 hour): –7.05 msec
Mean change from baseline, msec ddQTcF (healthy volunteers [1]; FTR 1,200 mg q.d. (A), day 7, 15 hour): –3.84 msec
Mean change from baseline, msec ddQTcF (healthy volunteers [1]; FTR 1,200 mg q.d. (A), day 7, 16 hour): –1.48 msec
Mean change from baseline, msec ddQTcF (healthy volunteers [1]; FTR 1,200 mg q.d. (A), day 7, 22.25 hour): –3.18 msec
Mean difference vs. placebo (90% CI), msec ddQTcF (healthy volunteers [1]; FTR 1,200 mg q.d. (A–D), day 7, 0.5 hour): 0.10 (–1.98, 2.18) msec
Mean difference vs. placebo (90% CI), msec ddQTcF (healthy volunteers [1]; FTR 1,200 mg q.d. (A–D), day 7, 1 hour): 0.51 (–1.57, 2.58) msec
Mean difference vs. placebo (90% CI), msec ddQTcF (healthy volunteers [1]; FTR 1,200 mg q.d. (A–D), day 7, 2 hour): 3.84 (1.75, 5.93) msec
Mean difference vs. placebo (90% CI), msec ddQTcF (healthy volunteers [1]; FTR 1,200 mg q.d. (A–D), day 7, 3 hour): 2.49 (0.40, 4.57) msec
Mean difference vs. placebo (90% CI), msec ddQTcF (healthy volunteers [1]; FTR 1,200 mg q.d. (A–D), day 7, 4 hour): 3.66 (1.58, 5.75) msec
Mean difference vs. placebo (90% CI), msec ddQTcF (healthy volunteers [1]; FTR 1,200 mg q.d. (A–D), day 7, 5 hour): 4.18 (2.11, 6.26) msec
Mean difference vs. placebo (90% CI), msec ddQTcF (healthy volunteers [1]; FTR 1,200 mg q.d. (A–D), day 7, 6 hour): 4.27 (2.19, 6.34) msec
Mean difference vs. placebo (90% CI), msec ddQTcF (healthy volunteers [1]; FTR 1,200 mg q.d. (A–D), day 7, 10 hour): 3.94 (1.86, 6.01) msec
Mean difference vs. placebo (90% CI), msec ddQTcF (healthy volunteers [1]; FTR 1,200 mg q.d. (A–D), day 7, 11.5 hour): 1.61 (–0.48, 3.69) msec
Mean difference vs. placebo (90% CI), msec ddQTcF (healthy volunteers [1]; FTR 1,200 mg q.d. (A–D), day 7, 14 hour): –0.10 (–2.18, 1.972) msec
Mean difference vs. placebo (90% CI), msec ddQTcF (healthy volunteers [1]; FTR 1,200 mg q.d. (A–D), day 7, 15 hour): 0.30 (–1.78, 2.38) msec
Mean difference vs. placebo (90% CI), msec ddQTcF (healthy volunteers [1]; FTR 1,200 mg q.d. (A–D), day 7, 16 hour): 0.04 (–2.04, 2.12) msec
Mean difference vs. placebo (90% CI), msec ddQTcF (healthy volunteers [1]; FTR 1,200 mg q.d. (A–D), day 7, 22.25 hour): 0.29 (–1.79, 2.36) msec
Mean change from baseline, msec ddQTcF (healthy volunteers [1]; FTR 2,400 mg b.i.d. (B), day 7, 0.5 hour): –6.04 msec
Mean change from baseline, msec ddQTcF (healthy volunteers [1]; FTR 2,400 mg b.i.d. (B), day 7, 1 hour): –6.15 msec
Mean change from baseline, msec ddQTcF (healthy volunteers [1]; FTR 2,400 mg b.i.d. (B), day 7, 2 hour): –6.90 msec
Mean change from baseline, msec ddQTcF (healthy volunteers [1]; FTR 2,400 mg b.i.d. (B), day 7, 3 hour): –3.67 msec
Mean change from baseline, msec ddQTcF (healthy volunteers [1]; FTR 2,400 mg b.i.d. (B), day 7, 4 hour): 1.64 ms
Mean change from baseline, msec ddQTcF (healthy volunteers [1]; FTR 2,400 mg b.i.d. (B), day 7, 5 hour): 6.50 ms
Mean change from baseline, msec ddQTcF (healthy volunteers [1]; FTR 2,400 mg b.i.d. (B), day 7, 6 hour): 0.18 ms
Mean change from baseline, msec ddQTcF (healthy volunteers [1]; FTR 2,400 mg b.i.d. (B), day 7, 8 hour): –3.46 msec
Mean change from baseline, msec ddQTcF (healthy volunteers [1]; FTR 2,400 mg b.i.d. (B), day 7, 10 hour): 1.51 ms
Mean change from baseline, msec ddQTcF (healthy volunteers [1]; FTR 2,400 mg b.i.d. (B), day 7, 11.5 hour): –3.88 msec
Mean change from baseline, msec ddQTcF (healthy volunteers [1]; FTR 2,400 mg b.i.d. (B), day 7, 14 hour): –1.65 msec
Mean change from baseline, msec ddQTcF (healthy volunteers [1]; FTR 2,400 mg b.i.d. (B), day 7, 15 hour): 4.45 ms
Mean change from baseline, msec ddQTcF (healthy volunteers [1]; FTR 2,400 mg b.i.d. (B), day 7, 16 hour): 8.59 ms
Mean change from baseline, msec ddQTcF (healthy volunteers [1]; FTR 2,400 mg b.i.d. (B), day 7, 22.25 hour): 0.16 ms
Mean difference vs. placebo (90% CI), msec ddQTcF (healthy volunteers [1]; FTR 2,400 mg b.i.d. (B–D), day 7, 0.5 hour): 1.50 (–0.63, 3.62) msec
Mean difference vs. placebo (90% CI), msec ddQTcF (healthy volunteers [1]; FTR 2,400 mg b.i.d. (B–D), day 7, 1 hour): 1.61 (–0.51, 3.73) msec
Mean difference vs. placebo (90% CI), msec ddQTcF (healthy volunteers [1]; FTR 2,400 mg b.i.d. (B–D), day 7, 2 hour): 3.72 (1.60, 5.84) msec
Mean difference vs. placebo (90% CI), msec ddQTcF (healthy volunteers [1]; FTR 2,400 mg b.i.d. (B–D), day 7, 3 hour): 6.36 (4.23, 8.48) msec
Mean difference vs. placebo (90% CI), msec ddQTcF (healthy volunteers [1]; FTR 2,400 mg b.i.d. (B–D), day 7, 4 hour): 8.67 (6.55, 10.79) msec
Mean difference vs. placebo (90% CI), msec ddQTcF (healthy volunteers [1]; FTR 2,400 mg b.i.d. (B–D), day 7, 5 hour): 11.18 (9.05, 13.30) msec
Mean difference vs. placebo (90% CI), msec ddQTcF (healthy volunteers [1]; FTR 2,400 mg b.i.d. (B–D), day 7, 6 hour): 8.96 (6.84, 11.10) msec
Mean difference vs. placebo (90% CI), msec ddQTcF (healthy volunteers [1]; FTR 2,400 mg b.i.d. (B–D), day 7, 8 hour): 5.33 (3.21, 7.46) msec
Mean difference vs. placebo (90% CI), msec ddQTcF (healthy volunteers [1]; FTR 2,400 mg b.i.d. (B–D), day 7, 10 hour): 4.69 (2.57, 6.81) msec
Mean difference vs. placebo (90% CI), msec ddQTcF (healthy volunteers [1]; FTR 2,400 mg b.i.d. (B–D), day 7, 11.5 hour): 3.04 (0.92, 5.17) msec
Mean difference vs. placebo (90% CI), msec ddQTcF (healthy volunteers [1]; FTR 2,400 mg b.i.d. (B–D), day 7, 14 hour): 5.30 (3.18, 7.43) msec
Mean difference vs. placebo (90% CI), msec ddQTcF (healthy volunteers [1]; FTR 2,400 mg b.i.d. (B–D), day 7, 15 hour): 8.60 (6.47, 10.73) msec
Mean difference vs. placebo (90% CI), msec ddQTcF (healthy volunteers [1]; FTR 2,400 mg b.i.d. (B–D), day 7, 16 hour): 10.10 (7.98, 12.23) msec
Mean difference vs. placebo (90% CI), msec ddQTcF (healthy volunteers [1]; FTR 2,400 mg b.i.d. (B–D), day 7, 22.25 hour): 3.63 (1.51, 5.75) msec
change from placebo in baseline‐adjusted Fridericia‐corrected QTc (ddQTcF) (healthy volunteers [1]; Fostemsavir 1,200 mg b.i.d.): did not result in a clinically meaningful change
effect on heart rate, QRS or PR intervals, or waveform morphology (healthy volunteers [1]; fostemsavir 1,200 mg q.d. and 2,400 mg b.i.d.): did not have a clinically meaningful effect
upper bound of the 90% CI around ddQTcF (healthy volunteers [1]; fostemsavir 1,200 mg q.d., all time points): below 10 msec
ddQTcF upper bound of two‐sided 90% CI at maximum (healthy volunteers [1]; [8]): 6.3 ms
maximum time‐matched ddQTcF (healthy volunteers [1]; [8]): 4.3 ms
subjects with maximum QTcF between 450 and 480 msec (healthy volunteers [1]; fostemsavir 2,400 mg b.i.d.): Three
subjects with maximum change in QTcF between 30 and 60 msec (healthy volunteers [1]; fostemsavir 2,400 mg b.i.d.): Four
ddQTcF upper bound of two‐sided 90% CI at maximum (healthy volunteers [1]; [9]): 13.3 ms
maximum time‐matched ddQTcF (healthy volunteers [1]; [9]): 11.2 ms
ddQTcF upper bound of two‐sided 90% CI at maximum (healthy volunteers [1]; fostemsavir 2,400 mg b.i.d., at 5 hours post‐AM dose, listed as FTR): 13.3 (at 5 hour) msec
ddQTcF upper 90% CI boundary, model‐predicted (healthy volunteers [2]; FTR 600 mg b.i.d. + cobicistat 150 mg q.d.): ≤ 5.0 ms
ddQTcF upper 90% CI boundary, model‐predicted (healthy volunteers [2]; FTR 600 mg b.i.d. + cobicistat 150 mg q.d., listed as FTR): 5.0 ^a msec
ddQTcF upper 90% CI boundary, model‐predicted (healthy volunteers [2]; FTR 600 mg b.i.d.): ≤ 3.2 ms
ddQTcF upper 90% CI boundary, model‐predicted (healthy volunteers [2]; FTR 600 mg b.i.d., listed as FTR): 3.2 ^a msec
AE rate (healthy volunteers [3]; fostemsavir 1,200 mg q.d.): 53%
headache (healthy volunteers [3]; fostemsavir 1,200 mg q.d.): 16%
AE rate (healthy volunteers [3]; fostemsavir 2,400 mg b.i.d.): 56%
headache (healthy volunteers [3]; fostemsavir 2,400 mg b.i.d.): 35%
subjects discontinued for AEs (healthy volunteers [3]; fostemsavir 2,400 mg b.i.d. (vomiting, elevated aminotransferases, rash, headache/anxiety/dyspnea/pharyngeal edema)): five
safety data (healthy volunteers [4]): all AEs (primarily dizziness and headache) were mild and there were no relevant cardiac signals
cardiovascular abnormalities (healthy volunteers [5]): no clinically relevant cardiovascular abnormalities were observed
activity with regard to HIV‐1 tropism (HIV‐1): active regardless of HIV‐1 tropism
in vitro cross‐resistance to other antiretroviral drug classes (HIV‐1): no in vitro cross‐resistance
subjects discontinued due to QT prolongation (> 450 msec) [6]: Less than 2%
subjects discontinued due to QT prolongation (> 450 msec), number/total [6]: 7/371
Mean Cmax [7]: 2,096 ^b ng/mL
